Source: ChEMBL document CHEMBL1649224, “Involvement of pmrAB and phoPQ in polymyxin B adaptation and inducible resistance in non-cystic fibrosis clinical isolates of Pseudomonas aeruginosa” (2009)
Calls of active or inactive are those of the source. The rule behind the calls is not given here.

Tests used:
Pseudomonas aeruginosa [1] = experiment: Antibacterial activity against Pseudomonas aeruginosa isolate 213BR by Etest; format: functional
Pseudomonas aeruginosa [2] = experiment: Antibacterial activity against Pseudomonas aeruginosa isolate 19BR by Etest; format: functional
Pseudomonas aeruginosa [3] = experiment: Antibacterial activity against Pseudomonas aeruginosa isolate 9BR by Etest; format: functional
Pseudomonas aeruginosa [4] = experiment: Antibacterial activity against Pseudomonas aeruginosa isolate 19BR by Etest in presence of beta-lactamase inhibitor Tazobactam; format: functional
Pseudomonas aeruginosa [5] = experiment: Antibacterial activity against Pseudomonas aeruginosa isolate 213BR by Etest in presence of beta-lactamase inhibitor Tazobactam; format: functional
Pseudomonas aeruginosa [6] = experiment: Antibacterial activity against Pseudomonas aeruginosa isolate 9BR by Etest in presence of beta-lactamase inhibitor Tazobactam; format: functional
Pseudomonas aeruginosa [7] = experiment: Antibacterial activity against Pseudomonas aeruginosa isolate 213BR assessed as growth after the skipped wells was observed after 48 hrs by broth microdilution method; format: functional, organism-based
Pseudomonas aeruginosa [8] = experiment: Antibacterial activity against Pseudomonas aeruginosa isolate 213BR assessed as lowest concentration at which no growth observed after 48 hrs by broth microdilution method; format: functional, organism-based
Summary of the method: (§1)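 Broth microdilution per CLSI M7-A6/M100-S15 in cation-adjusted Mueller-Hinton broth, 37°C, 48 h; polymyxin B 0.03 to 32 μg/ml, triplicate runs per isolate. Liberal MIC read as the lowest-concentration well without visible growth; skipped wells (isolated no-growth wells below wells with growth) noted.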

Pseudomonas aeruginosa [9] = experiment: Antibacterial activity against Pseudomonas aeruginosa isolate 9BR assessed as growth after the skipped wells was observed after 48 hrs by broth microdilution method; format: functional, organism-based
Pseudomonas aeruginosa [10] = experiment: Antibacterial activity against Pseudomonas aeruginosa isolate 19BR assessed as growth after the skipped wells was observed after 48 hrs by broth microdilution method; format: functional, organism-based
Pseudomonas aeruginosa [11] = experiment: Antibacterial activity against Pseudomonas aeruginosa isolate 19BR assessed as lowest concentration at which no growth observed after 48 hrs by broth microdilution method; format: functional, organism-based; summary of the method: as §1
Pseudomonas aeruginosa [12] = experiment: Antibacterial activity against Pseudomonas aeruginosa isolate 9BR assessed as lowest concentration at which no growth observed after 48 hrs by broth microdilution method; format: functional, organism-based
Pseudomonas aeruginosa [13] = experiment: Antimicrobial activity against 2 ug/ml compound pretreated Pseudomonas aeruginosa isolate 19BR assessed as outer membrane permeabilization at 8 ug/ml by fluorescence spectrophotometer using NPN fluorescent probe; format: functional, organism-based
Summary of the method: (§2)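 Cells grown in cation-adjusted Mueller-Hinton broth with 0, 0.125 or 2 μg/ml polymyxin B (preincubation), subcultured 1:100 to mid-log, washed, resuspended to OD600 0.5 in 5 mM HEPES pH 7.2 with 5 μM CCCP. NPN 10 μM final added for baseline. Polymyxin B then added at 0.25–64 μg/ml final; fluorescence ex 350/em 420 nm.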

Pseudomonas aeruginosa [14] = experiment: Antimicrobial activity against Pseudomonas aeruginosa PAO1 assessed as outer membrane permeabilization by fluorescence spectrophotometer using NPN fluorescent probe; format: functional, organism-based; summary of the method: as §2
Pseudomonas aeruginosa [15] = experiment: Effect on PA4773 gene expression in Pseudomonas aeruginosa PAO1 at 2 ug/ml by quantitative PCR analysis; format: functional, organism-based
Summary of the method: (§3)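 Cells from MIC plate wells regrown in cation-adjusted Mueller-Hinton broth with 0, 0.125 or 2 μg/ml polymyxin B at 37°C with shaking to OD600 0.5. Total RNA (4 μg) reverse-transcribed for qPCR of phoQ, arnB and PA4773, with rpsL as control. Expression is relative to untreated PAO1; triplicate biological repeats, each at least in duplicate.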

Pseudomonas aeruginosa [16] = experiment: Antimicrobial activity against Pseudomonas aeruginosa PAO1 assessed as outer membrane permeabilization at 0.125 ug/ml by fluorescence spectrophotometer using NPN fluorescent probe; format: functional, organism-based; summary of the method: as §2
Pseudomonas aeruginosa [17] = experiment: Antimicrobial activity against Pseudomonas aeruginosa isolate 9BR assessed as outer membrane permeabilization by fluorescence spectrophotometer using NPN fluorescent probe; format: functional, organism-based; summary of the method: as §2
Pseudomonas aeruginosa [18] = experiment: Antimicrobial activity against Pseudomonas aeruginosa isolate 19BR assessed as inhibition of growth at 2 ug/ml after 24 hrs; format: functional, organism-based
Summary of the method: (§4)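 Growth curves run in triplicate: overnight cultures diluted 1:20 into cation-adjusted Mueller-Hinton broth with 0, 0.125 or 2 μg/ml polymyxin B; OD600 read every 20 min for 24 h.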

Pseudomonas aeruginosa [19] = experiment: Increase in PA4773 gene expression in Pseudomonas aeruginosa isolate 213BR at 2 ug/ml by quantitative PCR analysis; format: functional, organism-based; summary of the method: as §3
Pseudomonas aeruginosa [20] = experiment: Effect on arnB gene expression in Pseudomonas aeruginosa PAO1 at 2 ug/ml by quantitative PCR analysis; format: functional, organism-based; summary of the method: as §3
Pseudomonas aeruginosa [21] = experiment: Increase in arnB gene expression in compound-resistant Pseudomonas aeruginosa isolate 9BR by quantitative PCR analysis; format: functional, organism-based
Summary of the method: (§5)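 Cells taken from MIC-plate wells at 0, 0.125 or 2 μg/ml polymyxin B, regrown in 10 ml CAMHB at the same level, shaken at 37°C to OD600 0.5. Total RNA (4 μg) reverse-transcribed; qPCR normalised to rpsL and expressed relative to PAO1 without polymyxin B. Triplicate cultures on separate days from individual MIC plates, each run at least in duplicate.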

Pseudomonas aeruginosa [22] = experiment: Antimicrobial activity against 2 ug/ml compound pretreated Pseudomonas aeruginosa isolate 9BR assessed as outer membrane permeabilization at 8 ug/ml by fluorescence spectrophotometer using NPN fluorescent probe; format: functional, organism-based; summary of the method: as §2
Pseudomonas aeruginosa [23] = experiment: Increase in arnB gene expression in Pseudomonas aeruginosa isolate 19BR at 2 ug/ml by quantitative PCR analysis; format: functional, organism-based; summary of the method: as §3
Pseudomonas aeruginosa [24] = experiment: Antimicrobial activity against Pseudomonas aeruginosa isolate 9BR assessed as inhibition of growth at 0.25 ug/ml after 24 hrs; format: functional, organism-based
Pseudomonas aeruginosa [25] = experiment: Increase in phoQ gene expression in Pseudomonas aeruginosa isolate 213BR at 2 ug/ml by quantitative PCR analysis; format: functional, organism-based; summary of the method: as §3
Pseudomonas aeruginosa [26] = experiment: Increase in arnB gene expression in Pseudomonas aeruginosa isolate 213BR at 2 ug/ml by quantitative PCR analysis; format: functional, organism-based; summary of the method: as §3
Pseudomonas aeruginosa [27] = experiment: Antimicrobial activity against Pseudomonas aeruginosa isolate 213BR assessed as inhibition of growth at 2 ug/ml after 24 hrs; format: functional, organism-based; summary of the method: as §4
Pseudomonas aeruginosa [28] = experiment: Antimicrobial activity against Pseudomonas aeruginosa isolate 9BR assessed as outer membrane permeabilization at => […] ug/ml by fluorescence spectrophotometer using NPN fluorescent probe; format: functional, organism-based
Pseudomonas aeruginosa [29] = experiment: Effect on phoQ gene expression in Pseudomonas aeruginosa PAO1 at 2 ug/ml by quantitative PCR analysis; format: functional, organism-based; summary of the method: as §3
Pseudomonas aeruginosa [30] = experiment: Antimicrobial activity against Pseudomonas aeruginosa isolate 19BR assessed as outer membrane permeabilization by fluorescence spectrophotometer using NPN fluorescent probe; format: functional, organism-based; summary of the method: as §2
Pseudomonas aeruginosa [31] = experiment: Antimicrobial activity against Pseudomonas aeruginosa isolate 19BR assessed as outer membrane permeabilization at => 8 ug/ml by fluorescence spectrophotometer using NPN fluorescent probe; format: functional, organism-based; summary of the method: as §2
Pseudomonas aeruginosa [32] = experiment: Increase in PA4773 gene expression in compound-resistant Pseudomonas aeruginosa isolate 9BR by quantitative PCR analysis; format: functional, organism-based; summary of the method: as §5
Pseudomonas aeruginosa [33] = experiment: Increase in phoQ gene expression in Pseudomonas aeruginosa isolate 19BR at 2 ug/ml by quantitative PCR analysis; format: functional, organism-based; summary of the method: as §3
Pseudomonas aeruginosa [34] = experiment: Antimicrobial activity against Pseudomonas aeruginosa PAO1 assessed as outer membrane permeabilization at 4 ug/ml by fluorescence spectrophotometer using NPN fluorescent probe; format: functional, organism-based; summary of the method: as §2
Pseudomonas aeruginosa [35] = experiment: Increase in PA4773 gene expression in Pseudomonas aeruginosa isolate 19BR at 2 ug/ml by quantitative PCR analysis; format: functional, organism-based; summary of the method: as §3

CO/N=C(\C(=O)N[C@@H]1C(=O)N2C(C(=O)[O-])=C(C[N+]3(C)CCCC3)CS[C@H]12)c1csc(N)n1 [CEFEPIME]
MIC (Pseudomonas aeruginosa [1]): > 256 mg/L | MIC (Pseudomonas aeruginosa [2]): > 256 mg/L | MIC (Pseudomonas aeruginosa [3]): > 256 mg/L

CC(C)(O/N=C(\C(=O)N[C@@H]1C(=O)N2C(C(=O)[O-])=C(C[n+]3ccccc3)CS[C@H]12)c1csc(N)n1)C(=O)O [CEFTAZIDIME]
MIC (Pseudomonas aeruginosa [1]): > 256 mg/L | MIC (Pseudomonas aeruginosa [2]): > 256 mg/L | MIC (Pseudomonas aeruginosa [3]): > 256 mg/L

O=C(O)c1cn(C2CC2)c2cc(N3CCNCC3)c(F)cc2c1=O [CIPROFLOXACIN]
MIC (Pseudomonas aeruginosa [1]): > 32 mg/L | MIC (Pseudomonas aeruginosa [2]): > 32 mg/L | MIC (Pseudomonas aeruginosa [3]): > 32 mg/L

C[C@@H](O)[C@H]1C(=O)N2C(C(=O)O)=C(S[C@@H]3CN[C@H](C(=O)N(C)C)C3)[C@H](C)[C@H]12 [MEROPENEM]
MIC (Pseudomonas aeruginosa [1]): > 32 mg/L | MIC (Pseudomonas aeruginosa [2]): > 32 mg/L | MIC (Pseudomonas aeruginosa [3]): > 32 mg/L

CCN1CCN(C(=O)N[C@@H](C(=O)N[C@@H]2C(=O)N3[C@@H]2SC(C)(C)[C@@H]3C(=O)O)c2ccccc2)C(=O)C1=O [PIPERACILLIN]
MIC (Pseudomonas aeruginosa [4]): 64 mg/L | MIC (Pseudomonas aeruginosa [5]): 96 mg/L | MIC (Pseudomonas aeruginosa [6]): 96 mg/L

COLISTIN
MIC (Pseudomonas aeruginosa [7]): 32 mg/L | MIC (Pseudomonas aeruginosa [8]): 2 mg/L | MIC (Pseudomonas aeruginosa [9]): 32 mg/L | MIC (Pseudomonas aeruginosa [10]): 4 mg/L | MIC (Pseudomonas aeruginosa [11]): 4 mg/L | MIC (Pseudomonas aeruginosa [12]): 32 mg/L

POLYMYXIN B
Activity (Pseudomonas aeruginosa [13]): inactive | Activity (Pseudomonas aeruginosa [14]): Dose-dependent effect | MIC (Pseudomonas aeruginosa [7]): 8 mg/L | MIC (Pseudomonas aeruginosa [1]): 1.5 mg/L | MIC (Pseudomonas aeruginosa [8]): 0.5 mg/L | Activity (Pseudomonas aeruginosa [15]): inactive | Activity (Pseudomonas aeruginosa [16]): Active | MIC (Pseudomonas aeruginosa [9]): 64 mg/L | Activity (Pseudomonas aeruginosa [17]): Dose-dependent effect | TIME (Pseudomonas aeruginosa [18]): 6 h | Activity (Pseudomonas aeruginosa [19]): Active | Activity (Pseudomonas aeruginosa [20]): inactive | Activity (Pseudomonas aeruginosa [21]): Dose-dependent effect | Activity (Pseudomonas aeruginosa [22]): inactive | Activity (Pseudomonas aeruginosa [23]): Active | inhibition (Pseudomonas aeruginosa [24]): inactive | Activity (Pseudomonas aeruginosa [25]): Active | Activity (Pseudomonas aeruginosa [26]): Active | TIME (Pseudomonas aeruginosa [27]): 4 h | Activity (Pseudomonas aeruginosa [28]): Active | Activity (Pseudomonas aeruginosa [29]): inactive | Activity (Pseudomonas aeruginosa [30]): Dose-dependent effect | MIC (Pseudomonas aeruginosa [2]): 1.5 mg/L | Activity (Pseudomonas aeruginosa [31]): Active | MIC (Pseudomonas aeruginosa [10]): 8 mg/L | Activity (Pseudomonas aeruginosa [32]): Dose-dependent effect | MIC (Pseudomonas aeruginosa [3]): 4 mg/L | Activity (Pseudomonas aeruginosa [33]): Active | Activity (Pseudomonas aeruginosa [34]): Active | MIC (Pseudomonas aeruginosa [11]): 0.25 mg/L | MIC (Pseudomonas aeruginosa [12]): 64 mg/L | Activity (Pseudomonas aeruginosa [35]): Active
